{
  "source": "paper PMC3361572",
  "about": "(Chemistry & biology, 2012)",
  "key": {"ABHD6": {"molecular_target": "T1, ABHD6 (Mus musculus, UniProt Q8R2Y0)", "T1 sequence (Q8R2Y0 1-336)": "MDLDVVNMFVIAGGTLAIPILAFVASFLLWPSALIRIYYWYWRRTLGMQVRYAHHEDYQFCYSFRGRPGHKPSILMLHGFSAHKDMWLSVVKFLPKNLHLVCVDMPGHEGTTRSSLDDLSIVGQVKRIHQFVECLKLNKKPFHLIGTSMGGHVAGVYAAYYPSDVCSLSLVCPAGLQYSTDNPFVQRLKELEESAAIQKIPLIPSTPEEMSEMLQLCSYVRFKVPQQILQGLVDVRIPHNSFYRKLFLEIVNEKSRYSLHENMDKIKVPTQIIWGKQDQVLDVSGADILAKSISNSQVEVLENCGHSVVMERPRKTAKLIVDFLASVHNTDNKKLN", "assay": "competitive ABPP, mouse brain membrane proteome", "type": "biochemical", "conditions": "mouse brain serine hydrolase activities, full ABPP gel", "how_it_was_run": "(§1)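 Brain (mouse or rat) or mouse lung proteomes were preincubated with the test compound, then treated with the serine hydrolase probe FP-Rh. Samples were separated by SDS-PAGE and read by in-gel fluorescence scanning. Inhibition was taken as reduced FP-Rh labelling of MAGL, ABHD6, FAAH or CES bands, and IC50 values were calculated from quantified gel bands. Three independent experiments.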"}, "MAGL [1]": {"molecular_target": "T2, MAGL (Rattus norvegicus, UniProt Q8R431)", "T2 sequence (Q8R431 1-303)": "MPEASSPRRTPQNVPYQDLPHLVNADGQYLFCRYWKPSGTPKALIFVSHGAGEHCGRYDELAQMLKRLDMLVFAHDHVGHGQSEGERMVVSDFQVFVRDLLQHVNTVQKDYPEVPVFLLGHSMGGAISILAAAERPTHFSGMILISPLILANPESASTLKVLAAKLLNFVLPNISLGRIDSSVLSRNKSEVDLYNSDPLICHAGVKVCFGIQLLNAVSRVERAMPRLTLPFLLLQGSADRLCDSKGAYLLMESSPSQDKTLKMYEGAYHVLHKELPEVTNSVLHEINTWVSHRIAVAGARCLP", "assay": "brain 2-AG hydrolytic activity from KML29-treated rats", "type": "in vivo", "conditions": "4 h", "how_it_was_run": "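Wistar rats received the test compound i.p. (1–40 mg kg−1 in saline:emulphor:ethanol 18:1:1) or vehicle and were killed after 4 h. Brain MAGL and FAAH activities were measured as hydrolysis of 2-AG and AEA, respectively. Means ± SEM, n = 3 rats/group, compared with vehicle-treated rats.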"}, "MAGL [2]": {"molecular_target": "T2, MAGL", "assay": "competitive ABPP, rat brain membrane proteome", "type": "biochemical", "how_it_was_run": "as §1"}, "MAGL [3]": {"molecular_target": "T3, MAGL (Mus musculus, UniProt O35678)", "T3 sequence (O35678 1-303)": "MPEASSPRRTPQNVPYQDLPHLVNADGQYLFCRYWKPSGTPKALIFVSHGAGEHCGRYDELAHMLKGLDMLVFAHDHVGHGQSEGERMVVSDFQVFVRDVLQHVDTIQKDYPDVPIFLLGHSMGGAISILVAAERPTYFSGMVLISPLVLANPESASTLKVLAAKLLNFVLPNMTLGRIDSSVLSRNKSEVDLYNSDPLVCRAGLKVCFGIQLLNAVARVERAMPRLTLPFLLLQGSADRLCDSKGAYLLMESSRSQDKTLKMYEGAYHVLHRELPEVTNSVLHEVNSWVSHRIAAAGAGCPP", "assay": "competitive ABPP, mouse brain membrane proteome", "type": "biochemical"}, "FAAH": {"molecular_target": "T4, FAAH (Mus musculus, UniProt O08914)", "T4 sequence (O08914 1-579)": "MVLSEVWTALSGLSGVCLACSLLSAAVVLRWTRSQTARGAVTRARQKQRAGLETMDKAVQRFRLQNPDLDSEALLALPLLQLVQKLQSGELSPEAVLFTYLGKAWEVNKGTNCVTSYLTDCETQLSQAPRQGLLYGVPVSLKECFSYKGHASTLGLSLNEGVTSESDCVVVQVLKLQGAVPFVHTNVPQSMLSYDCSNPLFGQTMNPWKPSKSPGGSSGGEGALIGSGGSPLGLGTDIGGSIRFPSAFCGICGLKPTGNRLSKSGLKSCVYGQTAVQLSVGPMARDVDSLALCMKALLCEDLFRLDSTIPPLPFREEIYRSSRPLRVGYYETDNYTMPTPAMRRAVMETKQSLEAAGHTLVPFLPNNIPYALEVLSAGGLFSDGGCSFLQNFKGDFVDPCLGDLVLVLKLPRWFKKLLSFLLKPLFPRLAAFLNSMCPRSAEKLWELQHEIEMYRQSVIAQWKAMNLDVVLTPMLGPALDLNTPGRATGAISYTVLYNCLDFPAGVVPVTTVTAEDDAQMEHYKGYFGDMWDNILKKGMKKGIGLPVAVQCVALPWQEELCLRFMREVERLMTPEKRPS", "assay": "competitive ABPP of brain from inhibitor-treated mice", "type": "in vivo"}},
  "data": [
    {"smiles": "O=C(OC(C(F)(F)F)C(F)(F)F)N1CCC(C(O)(c2ccc3c(c2)OCO3)c2ccc3c(c2)OCO3)CC1", "note": "[KML29]", "values": [
      {"measurement": "concentrations with inhibition of ABHD6", "setting": "ABHD6", "result": "> 1", "unit": "µM"},
      {"measurement": "decrease of brain 2-AG hydrolytic activity", "setting": "MAGL [1]; 20 mg kg^−1 i.p.", "result": 50, "unit": "%"},
      {"measurement": "decrease of brain 2-AG hydrolytic activity", "setting": "MAGL [1]; 40 mg kg^−1 i.p.", "result": 80, "unit": "%"},
      {"measurement": "selectivity for rat MAGL relative to rat ABHD6", "setting": "MAGL [2]; rat brain homogenates, competitive ABPP", "result": "> 20", "unit": "fold"},
      {"measurement": "inhibitor concentrations with selective inhibition of MAGL", "setting": "MAGL [2]; rat brain serine hydrolase activities, full ABPP gel", "result": "≤ 1", "unit": "µM"},
      {"measurement": "IC50", "setting": "MAGL [2]; read-out: IC50 (95% CI), rat MAGL, competitive ABPP, rat brain membrane proteome", "result": 43, "unit": "nM"},
      {"measurement": "selectivity for MAGL relative to ABHD6", "setting": "MAGL [3]; mouse brain proteome, competitive ABPP", "result": "greater than 100 fold"},
      {"measurement": "inhibitor concentrations with selective inhibition of MAGL", "setting": "MAGL [3]; mouse brain serine hydrolase activities, full ABPP gel", "result": "≤ 1", "unit": "µM"},
      {"measurement": "brain FAAH inhibition, chronic dosing", "setting": "FAAH; 40 mg kg^−1 p.o., six days", "result": "selectively inhibited MAGL without any effect on FAAH"},
      {"measurement": "selectivity over brain FAAH", "setting": "FAAH; all doses tested 1–40 mg kg^−1 p.o., 4 h", "result": "complete selectivity over FAAH"},
      {"measurement": "selectivity for MAGL over FAAH during time course", "setting": "FAAH; single oral dose 20 mg kg^−1, 24 h time course", "result": "complete selectivity for MAGL over FAAH"}
    ]}
  ]
}
